From ChEMBL document CHEMBL1122406, “Bis(bioreductive) alkylating agents: synthesis and biological activity in a nude mouse human carcinoma model” (1983)

Experiments:
[1] = tested on: EBV-positive nasopharyngeal cell line; assay: Percent colony reduction in cell growth in EBV-positive nasopharyngeal cell lines after administration of 0.04 ug/mL dose from experiment A; format: functional, human gammaherpesvirus 4
Outline: (§1)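 D98/HR1 cells from 3-4-day monolayer cultures, suspended at 4.0×10^5/mL and exposed to drug for 1 h at 37 °C. Quinones dissolved in dichloromethane, diluted in 95% ethanol, then in warm McCoy's 5A. Cells washed twice, plated in agar over an agar base at 6.7×10^4 cells/plate. Colony survival expressed relative to control, as percent reduction.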

[2] = tested on: EBV-positive nasopharyngeal cell line; assay: EBV-positive nasopharyngeal colony count obtained from the examination of uniform plate surface areas after a dose of 0.004 ug/mL from experiment B; format: functional, human gammaherpesvirus 4
Outline: (§2)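 Modified clonogenic assay in D98/HR1 cells from 3-4-day-old monolayer cultures. Drug diluted into warm McCoy's 5A medium; quinones first dissolved in dichloromethane, then diluted in 95% ethanol. Cells at 4.0 × 10^5/mL exposed for 1 h at 37 °C, washed twice, then plated in 0.3% agar CMRL 1066 medium over a 0.5% agar base, 6.7 × 10^4 cells/plate. Survival is expressed relative to control.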

[3] = tested on: EBV-positive nasopharyngeal cell line; assay: Percent colony reduction in cell growth in EBV-positive nasopharyngeal cell lines after administration of 0.04 ug/mL dose from experiment B; format: functional, human gammaherpesvirus 4; outline: as §1
[4] = tested on: EBV-positive nasopharyngeal cell line; assay: Percent colony reduction in cell growth in EBV-positive nasopharyngeal cell lines after administration of 0.004 ug/mL dose from experiment B; format: functional, human gammaherpesvirus 4; outline: as §1
[5] = tested on: EBV-positive nasopharyngeal cell line; assay: EBV-positive nasopharyngeal colony count obtained from the examination of uniform plate surface areas after a dose of 0.04 ug/mL from experiment B; format: functional, human gammaherpesvirus 4; outline: as §2
[6] = tested on: EBV-positive nasopharyngeal cell line; assay: EBV-positive nasopharyngeal colony count obtained from the examination of uniform plate surface areas after a dose of 0.04 ug/mL from experiment A; format: functional, human gammaherpesvirus 4; outline: as §2
[7] = tested on: EBV-positive nasopharyngeal cell line; assay: Percent colony reduction in cell growth in EBV-positive nasopharyngeal cell lines after administration of 0.4 ug/mL dose from experiment B; format: functional, human gammaherpesvirus 4; outline: as §1
[8] = tested on: EBV-positive nasopharyngeal cell line; assay: EBV-positive nasopharyngeal colony count obtained from the examination of uniform plate surface areas after a dose of 0.4 ug/mL from experiment B; format: functional, human gammaherpesvirus 4; outline: as §2
Mus musculus [9] = assay: Base line measurement at a sample size of 5 after second week of 5 mg/kg dose administration; format: functional
Outline: (§3)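 Nude mice pretreated with 0.5 mL rabbit anti-mouse thymocyte serum s.c., inoculated s.c. 7 days later with 1×10^7 D98/HR1 cells in PBS, and given a second serum dose two weeks later. Dosing started at tumors ~2-3 mm diameter, daily for 14 days, then 2 weeks off. Dose per kg from daily individual weights; Klucel vehicle. Group mean tumor volume (mm3) adjusted by analysis of covariance for base line.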

[10] = tested on: EBV-positive nasopharyngeal cell line; assay: Percent colony reduction in cell growth in EBV-positive nasopharyngeal cell lines after administration of 0.2 ug/mL dose; format: functional, human gammaherpesvirus 4; outline: as §1
[11] = tested on: EBV-positive nasopharyngeal cell line; assay: EBV-positive nasopharyngeal colony count obtained from the examination of uniform plate surface areas after a dose of 0.2 ug/mL; format: functional, human gammaherpesvirus 4; outline: as §2
Mus musculus [12] = assay: Base line measurement at a sample size of 3 after fourth week of 20 mg/kg dose administration; format: functional; outline: as §3
[13] = tested on: EBV-positive nasopharyngeal cell line; assay: EBV-positive nasopharyngeal colony count obtained from the examination of uniform plate surface areas after a dose of 1.34 ug/mL; format: functional, human gammaherpesvirus 4; outline: as §2
Mus musculus [14] = assay: Base line measurement at a sample size of 3 after first week of 20 mg/kg dose administration; format: functional; outline: as §3
[15] = tested on: EBV-positive nasopharyngeal cell line; assay: EBV-positive nasopharyngeal colony count obtained from the examination of uniform plate surface areas after a dose of 2.68 ug/mL; format: functional, human gammaherpesvirus 4; outline: as §2
[16] = tested on: EBV-positive nasopharyngeal cell line; assay: Percent colony reduction in cell growth in EBV-positive nasopharyngeal cell lines after administration of 0.67 ug/mL dose; format: functional, human gammaherpesvirus 4; outline: as §1
[17] = tested on: EBV-positive nasopharyngeal cell line; assay: Percent colony reduction in cell growth in EBV-positive nasopharyngeal cell lines after administration of 6.28 ug/mL dose; format: functional, human gammaherpesvirus 4; details: in the assay text read “2.68 ug/mL” for “6.28 ug/mL”; outline: as §1
Mus musculus [18] = assay: Base line measurement at a sample size of 3 after second week of 20 mg/kg dose administration; format: functional; outline: as §3
Mus musculus [19] = assay: Base line measurement at a sample size of 5 after fourth week of 5 mg/kg dose administration; format: functional; outline: as §3
Mus musculus [20] = assay: Base line measurement at a sample size of 5 after first week of 5 mg/kg dose administration; format: functional; outline: as §3
[21] = tested on: EBV-positive nasopharyngeal cell line; assay: EBV-positive nasopharyngeal colony count obtained from the examination of uniform plate surface areas after a dose of 0.67 ug/mL; format: functional, human gammaherpesvirus 4; outline: as §2
[22] = tested on: EBV-positive nasopharyngeal cell line; assay: Percent colony reduction in cell growth in EBV-positive nasopharyngeal cell lines after administration of 1.34 ug/mL dose; format: functional, human gammaherpesvirus 4; outline: as §1
[23] = tested on: EBV-positive nasopharyngeal cell line; assay: Percent colony reduction in cell growth in EBV-positive nasopharyngeal cell lines after administration of 10 ug/mL dose; format: functional, cell-based; details: human gammaherpesvirus 4; outline: as §1
[24] = tested on: EBV-positive nasopharyngeal cell line; assay: EBV-positive nasopharyngeal colony count obtained from the examination of uniform plate surface areas after a dose of 10 ug/mL; format: functional, cell-based; details: human gammaherpesvirus 4; outline: as §2
[25] = tested on: EBV-positive nasopharyngeal cell line; assay: Percent colony reduction in cell growth in EBV-positive nasopharyngeal cell lines after administration of 6.0 ug/mL dose; format: functional, human gammaherpesvirus 4; outline: as §1
[26] = tested on: EBV-positive nasopharyngeal cell line; assay: EBV-positive nasopharyngeal colony count obtained from the examination of uniform plate surface areas after a dose of 6.0 ug/mL; format: functional, human gammaherpesvirus 4; outline: as §2
[27] = tested on: EBV-positive nasopharyngeal cell line; assay: EBV-positive nasopharyngeal cells (D98/HR1) survived at concentration of 3.0 ug/mL of compound; format: functional, human gammaherpesvirus 4; outline: as §2
[28] = tested on: EBV-positive nasopharyngeal cell line; assay: Percent colony reduction in cell growth in EBV-positive nasopharyngeal cell lines (D98/HR1) after administration of 3.0 ug/mL dose; format: functional, human gammaherpesvirus 4; outline: as §1
[29] = tested on: EBV-positive nasopharyngeal cell line; assay: EBV-positive nasopharyngeal colony count obtained from the examination of uniform plate surface areas after a dose of 0.067 ug/mL from Experiment B; format: functional, human gammaherpesvirus 4; outline: as §2
Mus musculus [30] = assay: Base line measurement at a sample size of 5 after second week of 5 mg/kg dose administration in mice; format: functional; outline: as §3
Mus musculus [31] = assay: Base line measurement at a sample size of 5 after first week of 5 mg/kg dose administration in mice; format: functional; outline: as §3
Mus musculus [32] = assay: Base line measurement at a sample size of 5 after fourth week of 5 mg/kg dose administration in mice; format: functional; outline: as §3
[33] = tested on: EBV-positive nasopharyngeal cell line; assay: Percent colony reduction in cell growth in EBV-positive nasopharyngeal cell lines after in vitro exposure at 1.34 ug/mL
[34] = tested on: EBV-positive nasopharyngeal cell line; assay: EBV-positive nasopharyngeal colony count obtained from the examination of uniform plate surface areas after a dose of 1.34 ug/mL from Experiment B; format: functional, human gammaherpesvirus 4; outline: as §2
[35] = tested on: EBV-positive nasopharyngeal cell line; assay: EBV-positive nasopharyngeal colony count obtained from the examination of uniform plate surface areas after a dose of 0.67 ug/mL from Experiment B; format: functional, human gammaherpesvirus 4; outline: as §2
Mus musculus [36] = assay: Base line measurement at a sample size of 4 after second week of 20 mg/kg dose administration in mice; format: functional; outline: as §3
[37] = tested on: EBV-positive nasopharyngeal cell line; assay: EBV-positive nasopharyngeal colony count obtained from the examination of uniform plate surface areas after a dose of 2.68 ug/mL from Experiment B in mice; format: functional, human gammaherpesvirus 4
Mus musculus [38] = assay: Base line measurement at a sample size of 4 after fourth week of 20 mg/kg dose administration in mice; format: functional; outline: as §3
Mus musculus [39] = assay: Base line measurement at a sample size of 4 after first week of 20 mg/kg dose administration in mice; format: functional; outline: as §3
[40] = tested on: EBV-positive nasopharyngeal cell line; assay: Percent colony reduction in cell growth in EBV-positive nasopharyngeal cell lines after administration of 0.067 ug/mL dose
[41] = tested on: EBV-positive nasopharyngeal cell line; assay: EBV-positive nasopharyngeal colony count obtained from the examination of uniform plate surface areas after a dose of 0.1 ug/mL; format: functional, human gammaherpesvirus 4; outline: as §2
[42] = tested on: EBV-positive nasopharyngeal cell line; assay: Percent colony reduction in cell growth in EBV-positive nasopharyngeal cell lines (D98/HR1) after administration of 100 ug/mL dose; format: functional, human gammaherpesvirus 4; outline: as §1
[43] = tested on: EBV-positive nasopharyngeal cell line; assay: EBV-positive nasopharyngeal cells (D98/HR1) survived at concentration of 100 ug/mL of compound; format: functional, human gammaherpesvirus 4; outline: as §2
[44] = tested on: EBV-positive nasopharyngeal cell line; assay: Percent colony reduction in cell growth in EBV-positive nasopharyngeal cell lines (D98/HR1) after administration of 0.3 ug/mL dose; format: functional, human gammaherpesvirus 4; outline: as §1
[45] = tested on: EBV-positive nasopharyngeal cell line; assay: EBV-positive nasopharyngeal cells (D98/HR1) survived at concentration of 0.3 ug/mL of compound; format: functional, human gammaherpesvirus 4; outline: as §2

COc1cccc2c1C(=O)c1c(O)c3c(c(O)c1C2=O)C[C@@](O)(C(=O)CO)C[C@@H]3O[C@H]1C[C@H](N)[C@H](O)[C@H](C)O1 [DOXORUBICIN]
Reduction [1]: 63% | Survival [2]: 0.69 | Reduction [3]: 82% | Reduction [4]: 31% | Survival [5]: 0.18 | Survival [6]: 0.37 | Reduction [7]: >99% | Survival [8]: <0.1

O=C1C=C(CBr)C(=O)C(CCC2=CC(=O)C=C(CBr)C2=O)=C1
Baseline (Mus musculus [9]): 43.2 | Reduction [10]: 0% | Survival [11]: 1 | Baseline (Mus musculus [12]): 29.69 | Survival [13]: 0.77 | Baseline (Mus musculus [14]): 12.54 | Survival [15]: 0.91 | Reduction [16]: 19% | Reduction [17]: 9% | Baseline (Mus musculus [18]): 17.52 | Baseline (Mus musculus [19]): 137.03 | Baseline (Mus musculus [20]): 22.32 | Survival [21]: 0.81 | Reduction [22]: 23%

CISPLATIN
Reduction ([10]; human gammaherpesvirus 4): 60% | Reduction [23]: 97% | Survival ([11]; human gammaherpesvirus 4): 0.4 | Survival [24]: 0.03

CC[C@]1(O)C[C@@H]2CN(CCc3c([nH]c4ccccc34)[C@@](C(=O)OC)(c3cc4c(cc3OC)N(C)[C@H]3[C@@](O)(C(=O)OC)[C@H](OC(C)=O)[C@]5(CC)C=CCN6CC[C@]43[C@@H]65)C2)C1 [VINBLASTINE]
Reduction [25]: >99% | Survival [26]: <0.01

COc1cc([C@@H]2c3cc4c(cc3[C@@H](O[C@@H]3O[C@@H]5CO[C@@H](C)O[C@H]5[C@H](O)[C@H]3O)[C@H]3COC(=O)[C@H]23)OCO4)cc(OC)c1O [ETOPOSIDE]
Survival [27]: 0.3 | Reduction [28]: 70%

CC(=O)OCC1=CC(=O)C=C(CCC2=CC(=O)C=C(COC(C)=O)C2=O)C1=O
Survival [29]: 0.7 | Baseline (Mus musculus [30]): 162.76 | Baseline (Mus musculus [31]): 69.66 | Baseline (Mus musculus [32]): 358.79 | Reduction [33]: -19% | Survival [34]: 1.19 | Survival [35]: 1.34 | Baseline (Mus musculus [36]): 94.83 | Survival [37]: 1.35 | Baseline (Mus musculus [38]): 360.23 | Baseline (Mus musculus [39]): 34.53 | Reduction [40]: 30%

O=C1c2c(O)ccc(O)c2C(=O)c2c(NCCNCCO)ccc(NCCNCCO)c21 [MITOXANTRONE]
Survival [41]: 0.33

CN(Cc1cnc2nc(N)nc(N)c2n1)c1ccc(C(=O)N[C@@H](CCC(=O)O)C(=O)O)cc1 [METHOTREXATE]
Reduction [42]: >99% | Survival [43]: <0.01 | Reduction [44]: 60% | Survival [45]: 0.4
